Source: publication PMC6796888 (ACS Omega, 2019)
Converted amounts (≈) assume the structure as drawn.

How the values were obtained:
E. faecalis MTCC 439 [1] = assay: In vitro screening, % growth inhibition at 250 μg/mL; format: cell-based, Enterococcus faecalis; conditions: for inhibition at 250 µg/mL: Enterococcus faecalis, MTCC439, 24 h, read-out: % inhibition at 250 μg/mL
Outline: (§1)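 Test compounds dissolved in DMSO and diluted in test medium. Mid-log cultures diluted in nutrient broth to McFarland standard and treated with 250 μg/mL in 96-well plates, 37 °C, 160 rpm, 24 h. Growth read as OD at 580 nm; % inhibition calculated from absorbance against untreated growth. Run twice on different occasions.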

P. auroginosa MTCC 2453 [2] = assay: as above; format: cell-based, Pseudomonas auroginosa; conditions: for inhibition at 250 µg/mL: Pseudomonas, MTCC2453, 24 h, read-out: % inhibition at 250 μg/mL
Outline: as §1

S. pneumoniae MTCC 655 [3] = assay: as above; format: cell-based, Streptococcus pneumoniae; conditions: for inhibition at 250 µg/mL: Streptococcus pneumoniae, MTCC655, 24 h, read-out: % inhibition at 250 μg/mL
Outline: as §1

E. coli ATCC 25922 [4] = assay: as above; format: cell-based, Escherichia coli; conditions: for inhibition at 250 µg/mL: Escherichia coli, ATCC25922, 24 h, read-out: % inhibition at 250 μg/mL
Outline: as §1

S. typhimurium MTCC 3224 [5] = assay: as above; format: cell-based, Salmonella typhimurium; conditions: 24 h
Outline: as §1

E. faecalis MTCC 439 [6] = assay: MIC by broth microdilution; format: cell-based; conditions: Enterococcus faecalis, MTCC439
S. typhimurium MTCC 3224 [7] = assay: MIC by broth microdilution; format: cell-based; conditions: Salmonella enterica, MTCC3224|TYPHIMURIUM
P. auroginosa MTCC 2453 [8] = assay: MIC by broth microdilution; format: cell-based, Pseudomonas auroginosa; conditions: Pseudomonas, MTCC2453
S. pneumoniae MTCC 655 [9] = assay: MIC by broth microdilution; format: cell-based; conditions: Streptococcus pneumoniae, MTCC655
E. coli ATCC 25922 [10] = assay: MIC by broth microdilution; format: cell-based; conditions: Escherichia coli, ATCC25922
Hemolytic assay = format: cell-based; conditions: human, human red blood cells (erythrocytes/PBS suspension)
Outline: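 Human blood from a healthy donor was collected in EDTA and spun at 2000 rpm for 10 min at room temperature. Erythrocytes were PBS-washed, made into a 10% (v/v) suspension and diluted 1:10. Test compound (400–3.125 μg/mL in PBS) mixed with an equal volume of this suspension, 1 h at 37 °C, then spun.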

E. coli ATCC 25922 [11] = assay: Disk diffusion assay; format: cell-based, Escherichia coli
S. pneumoniae MTCC 655 [12] = assay: Disk diffusion assay; format: cell-based, Streptococcus pneumoniae
S. pneumoniae MTCC 655 [13] = assay: Spot assay; format: cell-based, Streptococcus pneumoniae; conditions: 2MIC, 6 h exposure
Outline: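 Mid-log S. pneumoniae MTCC 655 harvested and diluted in sterile PBS to McFarland standard. 2 mL suspension exposed to test compound at 2MIC, MIC or 0.5MIC, 37 °C, 160 rpm, 6 h. 2 μL spots put on nutrient agar, 37 °C for 24 h, growth scored +/−. Ciprofloxacin-treated positive and untreated negative controls. Triplicate, three occasions.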

E. coli [14] = assay: Growth kinetic studies; format: cell-based, Escherichia coli; conditions: 2MIC and MIC
S. pneumoniae [15] = assay: Growth kinetic studies; format: cell-based, Streptococcus pneumoniae; conditions: 2MIC and MIC
E. coli [16] = assay: Time–kill curve assay; format: cell-based, Escherichia coli
Outline: (§2)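 Nutrient broth inoculated with about 2 × 10^6 cells of fresh culture, two-fold diluted and exposed to test compound at MIC or 2MIC; untreated control included. Incubation at 37 °C, 160 rpm. At 0, 2, 4, 8 and 24 h, 100 μL was diluted in sterile saline, 50 μL plated on nutrient agar and colonies counted after 24 h at 37 °C. Duplicate; mean log10 CFU/mL plotted against time.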

S. pneumoniae [17] = assay: Time–kill curve assay; format: cell-based, Streptococcus pneumoniae; conditions: up to 24 h
Outline: as §2

P. aeruginosa = assay: Synergistic assay with ciprofloxacin; format: cell-based
S. typhimurium = assay: Synergistic assay with ciprofloxacin; format: cell-based, Salmonella typhimurium
E. faecalis = assay: Synergistic assay with ciprofloxacin; format: cell-based, Enterococcus faecalis
S. pneumoniae [18] = assay: Synergistic assay with ciprofloxacin; format: cell-based, Streptococcus pneumoniae
E. coli [19] = assay: Synergistic assay with ciprofloxacin; format: cell-based, Escherichia coli
E. coli cells = assay: Confocal laser microscopy with DAPI staining; format: cell-based, Escherichia coli; conditions: MIC of 4l for 3 h
E. coli biofilm [20] = assay: Biofilm assessment by XTT assay; format: cell-based, Escherichia coli; conditions: for reduction in absorbance (biofilm, XTT): 24 h
Outline: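 Biofilms grown from 100 μL standardized cell suspension in nutrient broth with 0.5% extra glucose, 37 °C, 24 h, static. […] Washed again, XTT salt added for 90 min at 37 °C in the dark, A490 read. % inhibition taken from dose–response curves.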

S. pneumoniae biofilm = assay: Biofilm assessment by XTT assay; format: cell-based, Streptococcus pneumoniae
E. coli biofilm [21] = assay: Biofilm formation assessment by SEM; format: cell-based, Escherichia coli; conditions: 24 h
Outline: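 Sterile glass pieces (10 mm2) placed in nutrient broth with 0.5% extra glucose and inoculated with fresh E. coli primary culture. […] Glass washed with PBS and fixed overnight in 2.5% glutaraldehyde/2% paraformaldehyde in 0.1 M phosphate buffer pH 7.4. Washed, dried, imaged by SEM; untreated control included.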

[22] = P. aeruginosa, 4l combined with CIP
[23] = S. typhimurium, 4l combined with CIP
[24] = E. faecalis, 4l combined with CIP
[25] = S. pneumoniae, 4l combined with CIP

For CNC1=C([N+](=O)[O-])C2(C(=O)Nc3ccc([N+](=O)[O-])cc32)C2=C(CC(C)(C)CC2=O)O1 (stereo not shown) [Compound 4d], the inhibition at 250 µg/mL (E. faecalis MTCC 439 [1]) was 30.4%, the inhibition at 250 µg/mL (P. auroginosa MTCC 2453 [2]) was 52.5% and the inhibition at 250 µg/mL (S. pneumoniae MTCC 655 [3]) was 23.2%. For the same molecule, the inhibition at 250 µg/mL (E. coli ATCC 25922 [4]) was 36.1%.

Work on CNC1=C([N+](=O)[O-])C2(C(=O)Nc3ccccc32)c2c(c3ccccc3oc2=O)O1 (stereo not shown) [Compound 4i] yielded an inhibition at 250 µg/mL (E. faecalis MTCC 439 [1]) of 7.5%, an inhibition at 250 µg/mL (P. auroginosa MTCC 2453 [2]) of 6.58% and an inhibition at 250 µg/mL (S. pneumoniae MTCC 655 [3]) of 1.96%. It also gave an inhibition at 250 µg/mL (E. coli ATCC 25922 [4]) of 15.4%.

Molecule CNC1=C([N+](=O)[O-])C2(C(=O)Nc3ccc(Cl)cc32)c2c(c3ccccc3oc2=O)O1 (stereo not shown) [Compound 4j] has an inhibition at 250 µg/mL (E. faecalis MTCC 439 [1]) of 27.2%, an inhibition at 250 µg/mL (P. auroginosa MTCC 2453 [2]) of 23.1% and an inhibition at 250 µg/mL (S. pneumoniae MTCC 655 [3]) of 27.8%. The inhibition at 250 µg/mL (E. coli ATCC 25922 [4]) was 45.8%.

Molecule CNC1=C([N+](=O)[O-])C2(C(=O)Nc3ccc(Br)cc32)c2c(c3ccccc3oc2=O)O1 (stereo not shown) [Compound 4k] has an inhibition at 250 µg/mL (E. faecalis MTCC 439 [1]) of 18.1%, an inhibition at 250 µg/mL (P. auroginosa MTCC 2453 [2]) of 4.61% and an inhibition at 250 µg/mL (S. pneumoniae MTCC 655 [3]) of 19.7%. It also gave an inhibition at 250 µg/mL (E. coli ATCC 25922 [4]) of 32%.

In the case of CNC1=C([N+](=O)[O-])C2(C(=O)Nc3ccccc32)C2=C(O1)C(=O)c1ccccc1C2=O (stereo not shown) [Compound 4l], the “% inhibition at 250 μg/mL” value (E. faecalis MTCC 439 [1]; E. faecalis MTCC 439, 250 μg/mL, 24 h) is reported as “complete inhibition”, the inhibition at 250 µg/mL (E. faecalis MTCC 439 [1]) is reported as 100% and the “% inhibition at 250 μg/mL” value (S. typhimurium MTCC 3224 [5]) is reported as “complete inhibition”. The “% inhibition at 250 μg/mL” value (P. auroginosa MTCC 2453 [2]; P. auroginosa MTCC 2453, 250 μg/mL, 24 h) was “complete inhibition”, the inhibition at 250 µg/mL (P. auroginosa MTCC 2453 [2]) was 100% and the “% inhibition at 250 μg/mL” value (S. pneumoniae MTCC 655 [3]; S. pneumoniae MTCC 655, 250 μg/mL, 24 h) was “complete inhibition”. For the same molecule, the inhibition at 250 µg/mL (S. pneumoniae MTCC 655 [3]) was 100%, the “% inhibition at 250 μg/mL” value (E. coli ATCC 25922 [4]; E. coli ATCC 25922, 250 μg/mL, 24 h) was “complete inhibition” and the inhibition at 250 µg/mL (E. coli ATCC 25922 [4]) was 100%. The MIC (E. faecalis MTCC 439 [6]) was 250 µg/mL (≈ 620 µM), the MIC (S. typhimurium MTCC 3224 [7]) was 250 µg/mL (≈ 620 µM) and the MIC (P. auroginosa MTCC 2453 [8]) was 125 µg/mL (≈ 310 µM). It also gave an MIC (S. pneumoniae MTCC 655 [9]) of 125 µg/mL (≈ 310 µM), an MIC (E. coli ATCC 25922 [10]) of 125 µg/mL (≈ 310 µM) and a hemolysis at 1 h, 100 μg/mL (Hemolytic assay) of 13%. The hemolysis at 1 h, 200 μg/mL (Hemolytic assay) was 20%, the hemolysis at 1 h, 400 μg/mL (Hemolytic assay) was 32% and the “additional opaque zone of inhibition” value (E. coli ATCC 25922 [11]; 2MIC, MIC and 0.5MIC disks) was 3 ± 1 mm. For the same molecule, the “clear zone of inhibition” value (E. coli ATCC 25922 [11]; disk with 0.5MIC (62.5 μg/mL)) was 14 mm, the “clear zone of inhibition” value (E. coli ATCC 25922 [11]; disk with 2MIC (250 μg/mL)) was 18 mm and the “clear zone of inhibition” value (E. coli ATCC 25922 [11]; disk with MIC (125 μg/mL)) was 17 mm. For the same molecule, the “additional opaque zone of inhibition” value (S. pneumoniae MTCC 655 [12]; 2MIC, MIC and 0.5MIC disks) was 3 ± 1 mm, the “clear zone of inhibition” value (S. pneumoniae MTCC 655 [12]; disk with 0.5MIC (62.5 μg/mL)) was 14 mm and the “clear zone of inhibition” value (S. pneumoniae MTCC 655 [12]; disk with 2MIC (250 μg/mL)) was 17 mm. The “clear zone of inhibition” value (S. pneumoniae MTCC 655 [12]; disk with MIC (125 μg/mL)) was 15 mm, the “growth in spot assay (in words)” value (S. pneumoniae MTCC 655 [13]) was “no S. pneumoniae growth” and the “continuous lag phase (no substantial growth)” value (E. coli [14]) was 24 h. The “continuous lag phase (no substantial growth)” value (S. pneumoniae [15]) was 24 h, the “killing activity (time–kill)” value (E. coli [16]; 2MIC, after 24 h) was “complete eradication” and the “killing activity (time–kill)” value (E. coli [16]; MIC, up to 24 h) was “significant decrease in log10 CFU/mL”. The “killing activity (time–kill)” value (S. pneumoniae [17]; 2MIC) was “almost completely killed bacterial cells”, the “killing activity (time–kill)” value (S. pneumoniae [17]; MIC) was “significant decrease in log10 CFU/mL” and the FICI (P. aeruginosa; [22]) was 1.06. For the same molecule, the MIC in combination (P. aeruginosa; [22]) was 15.63 µg/mL, the mode of interaction (P. aeruginosa; [22]) was “indifferent (An FIC index result of >0.5 but <4 was considered indifferent)” and the MIC (P. aeruginosa; Pseudomonas aeruginosa, read-out: MIC alone) was 250 µg/mL. For the same molecule, the FICI (S. typhimurium; [23]) was 1.01, the MIC in combination (S. typhimurium; [23]) was 3.90 µg/mL and the mode of interaction (S. typhimurium; [23]) was “indifferent (An FIC index result of >0.5 but <4 was considered indifferent)”. The MIC (S. typhimurium; Salmonella enterica, TYPHIMURIUM, read-out: MIC alone) was 250 µg/mL, the FICI (E. faecalis; [24]) was 0.27 and the MIC in combination (E. faecalis; [24]) was 3.90 µg/mL. For the same molecule, the mode of interaction (E. faecalis; [24]) was “synergistic (Synergy and antagonism were defined by FIC indices of <0.5 and >4, respectively)”, the MIC (E. faecalis; Enterococcus faecalis, read-out: MIC alone) was 250 µg/mL and the FICI (S. pneumoniae [18]; [25]) was 0.29. For the same molecule, the MIC in combination (S. pneumoniae [18]; [25]) was 3.90 µg/mL, the mode of interaction (S. pneumoniae [18]; [25]) was “synergistic (Synergy and antagonism were defined by FIC indices of <0.5 and >4, respectively)” and the MIC (S. pneumoniae [18]; Streptococcus pneumoniae, read-out: MIC alone) was 125 µg/mL. It also gave an FICI (E. coli [19]; E. coli, 4l combined with CIP) of 0.53, an MIC in combination (E. coli [19]; E. coli, 4l combined with CIP) of 3.90 µg/mL and an MIC (E. coli [19]; Escherichia coli, read-out: MIC alone) of 125 µg/mL. The “effect on E. coli cells under confocal microscopy (DAPI)” value (E. coli cells) was “reduction in the number of living cells”, the “reduction in absorbance (biofilm, XTT)” value (E. coli biofilm [20]; 2MIC (by order)) was 80% and the “reduction in absorbance (biofilm, XTT)” value (E. coli biofilm [20]; 4MIC (first of 4MIC, 2MIC, MIC by order)) was 97%. The “reduction in absorbance (biofilm, XTT)” value (E. coli biofilm [20]; MIC (by order)) was 77%, the “effect on biofilm formation (XTT)” value (E. coli biofilm [20]; sub-MIC: MIC/2, MIC/4, MIC/8) was “significant reduction in biofilm formation” and the “effect on biofilm formation (XTT)” value (S. pneumoniae biofilm; even at MIC, 24 h) was “almost completely disrupted biofilm formation”. The “effect on biofilm formation (XTT)” value (S. pneumoniae biofilm; sub-MIC: MIC/2, MIC/4, MIC/8) was “significant reduction in biofilm formation”, the “biofilm appearance under SEM” value (E. coli biofilm [21]; 2MIC) was “very few scattered bacterial cells” and the “biofilm appearance under SEM” value (E. coli biofilm [21]; MIC) was “significant damage in biofilm formation”.
